Values after ≈ are worked out from the molar mass of the structure shown.
Tests used:
[1] = system: Trichophyton mentagrophytes; experiment: Antifungal activity against Trichophyton mentagrophytes incubated for 48 hrs by broth micro-dilution method; format: functional
Summary of the method: (§1)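 Broth microdilution per NCCLS guidelines in RPMI 1640 buffered with MOPS; starting inoculum 1–5 × 10^3 CFU/mL; plates incubated at 35 °C, MIC read after 48 h.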

[2] = system: Sporothrix schenckii; experiment: Antifungal activity against Sporothrix schenckii incubated for 48 hrs by broth micro-dilution method; format: functional; summary of the method: as §1
[3] = system: Trichomonas vaginalis; experiment: Resistance index, ratio of MIC for MTZ-resistant Trichomonas vaginalis to MIC for MTZ-susceptible Trichomonas vaginalis; format: functional
[4] = system: HeLa; experiment: Cytotoxicity against human HeLa cells assessed as reduction in cell viability at 200 ug/ml incubated for 24 hrs by MTT assay; format: cell-based
Summary of the method: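 HeLa cells seeded at 5 × 10^4 per well, exposed 24 h to compound dilutions in culture medium or vehicle control; MTT (5 mg/mL in pH 7.4 buffer) added, formazan dissolved in DMSO, absorbance read at 540 nm.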

[5] = system: Trichomonas vaginalis; experiment: Anti-trichomonas activity against MTZ-resistant Trichomonas vaginalis incubated for 3 to 48 hrs by trypan blue exclusion assay; format: functional
Summary of the method: (§2)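 Trichomonas vaginalis trophozoites (5 × 10^4/L as printed) in TYM medium; DMSO stocks (100.0 mg/mL) serially diluted in TYM to 0.1 mg/mL, DMSO/TYM vehicle controls. Anaerobic incubation at 37 °C; viability checked 3–48 h by microscopy (200×) with trypan blue exclusion. MIC = lowest concentration killing all cells within 48 h.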

[6] = system: Candida albicans; experiment: Antifungal activity against Candida albicans incubated for 48 hrs by broth micro-dilution method; format: functional; summary of the method: as §1
[7] = system: Candida parapsilosis; experiment: Antifungal activity against Candida parapsilosis ATCC 22019 incubated for 48 hrs by broth micro-dilution method; format: functional; conditions: Lodderomyces parapsilosis, ATCC 22019, 48 h; summary of the method: as §1
[8] = system: Trichomonas vaginalis; experiment: Anti-trichomonas activity against MTZ-susceptible Trichomonas vaginalis incubated for 3 to 48 hrs by trypan blue exclusion assay; format: functional; summary of the method: as §2
[9] = system: Cryptococcus neoformans; experiment: Antifungal activity against Cryptococcus neoformans incubated for 48 hrs by broth micro-dilution method; format: functional; summary of the method: as §1
[10] = Spermicidal activity in liquefied human semen assessed as reduction in motile spermatozoa incubated at 37 degC for 30 mins; format: functional, Sperm; conditions: for minimal effective concentration: Homo sapiens, Sperm, Semen, 0.5 h, read-out: MEC
Summary of the method: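 Compounds dissolved in minimal DMSO, diluted with 0.85% saline to 1.0% test solution; liquefied human semen mixed 1:5 with test solution, vortexed 10 s; motile sperm scored by phase-contrast microscopy over 60 s in five fields. MEC = lowest concentration immobilizing 100% of sperm, still immotile after dilution with nutrient medium.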

[11] = system: Aspergillus fumigatus; experiment: Antifungal activity against Aspergillus fumigatus incubated for 48 hrs by broth micro-dilution method; format: functional; summary of the method: as §1
[12] = Effect on Lactobacillus jensenii ATCC 25258 62G assessed as effect on microbial proliferation at 200 ug/ml incubated for 24 hrs
Summary of the method: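 L. jensenii ATCC 25258 (strain 62G) in 6% Rogosa SL broth with 0.132% acetic acid; serial compound dilutions or vehicle in triplicate, ~1000 CFU per well, 24 h at 37 °C, humidified 5% CO2; growth read as OD610, expressed relative to control = 100.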

[13] = target: Human immunodeficiency virus type 1 reverse transcriptase (Human immunodeficiency virus 1) (UniProt Q72547); experiment: Inhibition of HIV1 reverse transcriptase at 100 ug/ml incubated for 1 hr by ELISA method
Summary of the method: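 Non-radioactive colorimetric ELISA: template/primer with dNTPs plus HIV-1 RT in lysis buffer ± compound (100 µg/mL), 1 h at 37 °C; RT-free buffer as negative control, nevirapine as positive control. Product captured on streptavidin plate 1 h at 37 °C, detected with anti-DIG-POD and ABTS, OD 405 nm.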

Compound	MIC [1] [µM]	MIC [2] [µM]	Ratio [3]	Activity [4]	MIC [5] [µM]	MIC [6] [µM]	MIC [7] [µM]	MIC [8] [µM]	MIC [9] [µM]	MEC [10] [%]	minimal effective concentration [10] [µM]	MIC [11] [µM]	Activity [12]	inhibition [13] [%]
FC(F)(F)c1ccc(OC(CCN2CCN(C(=S)NCCc3ccccc3)CC2)c2ccccc2)cc1 (configuration not stated)	> 81.2	> 81.2	2	Non-toxic	118 (≈ 62.5 µg/mL)	> 81.2	> 81.2	47.3 (≈ 25 µg/mL)	> 81.2	>1	> 19000	> 81.2	Non-toxic	38.4
Cc1ncc([N+](=O)[O-])n1CCO [METRONIDAZOLE]			15		293 (≈ 50.1 µg/mL)			19.7 (≈ 3.37 µg/mL)						
OC(Cn1cncn1)(Cn1cncn1)c1ccc(F)cc1F [FLUCONAZOLE]	> 81.2	6.53 (≈ 2 µg/mL)				3.26 (≈ 0.998 µg/mL)	6.53 (≈ 2 µg/mL)		6.53 (≈ 2 µg/mL)			> 81.2		
FC(F)(F)c1ccc(OC(CCN2CCN(C(=S)NCc3ccccc3)CC2)c2ccccc2)cc1 (configuration not stated)	6.07 (≈ 3.12 µg/mL)	> 81.2	2	Non-toxic	243 (≈ 125 µg/mL)	> 81.2	> 81.2	60.9 (≈ 31.3 µg/mL)	12.1 (≈ 6.21 µg/mL)	>1	> 19500	> 81.2	Non-toxic	51
O=C(CCN1CCN(C(=S)Nc2ccccc2)CC1)c1ccccc1	17.6 (≈ 6.22 µg/mL)	> 81.2	2	Non-toxic	354 (≈ 125 µg/mL)	> 81.2	> 81.2	88.5 (≈ 31.3 µg/mL)	17.6 (≈ 6.22 µg/mL)	0.1	2830	> 81.2	Non-toxic	49.2
O=C(CCN1CCN(C(=S)NCc2ccccc2)CC1)c1ccccc1	4.22 (≈ 1.55 µg/mL)	> 81.2	2	Non-toxic	341 (≈ 125 µg/mL)	67.9 (≈ 25 µg/mL)	> 81.2	85.1 (≈ 31.3 µg/mL)	8.47 (≈ 3.11 µg/mL)	0.1	2720	> 81.2	Non-toxic	58.3
OC(CCN1CCN(C(=S)NCc2ccccc2)CC1)c1ccccc1 (configuration not stated)	> 81.2	> 81.2	2	Non-toxic	339 (≈ 125 µg/mL)	> 81.2	> 81.2	169 (≈ 62.6 µg/mL)	> 81.2	0.05	1350	> 81.2	Non-toxic	47.2
CCCCNC(=S)N1CCN(CCC(Oc2ccc(C(F)(F)F)cc2)c2ccccc2)CC1 (configuration not stated)	> 81.2	> 81.2	2	Non-toxic	261 (≈ 125 µg/mL)	> 81.2	> 81.2	130 (≈ 62.6 µg/mL)	> 81.2	>1	> 20900	> 81.2	Non-toxic	59.6
CCCCNC(=S)N1CCN(CCC(O)c2ccccc2)CC1 (configuration not stated)	> 81.2	> 81.2	4	Non-toxic	187 (≈ 62.6 µg/mL)	> 81.2	> 81.2	46.4 (≈ 15.6 µg/mL)	> 81.2	0.05	1490	> 81.2	Non-toxic	29.1
OC(CCN1CCN(C(=S)NC2CCCCC2)CC1)c1ccccc1 (configuration not stated)	> 81.2	> 81.2	2	Non-toxic	174 (≈ 62.8 µg/mL)	> 81.2	> 81.2	173 (≈ 62.6 µg/mL)	> 81.2	1	27700	> 81.2	Non-toxic	24.3
O=C(CCN1CCN(C(=S)NC2CCCCC2)CC1)c1ccccc1	4.33 (≈ 1.56 µg/mL)	> 81.2	2	Non-toxic	175 (≈ 62.8 µg/mL)	34.7 (≈ 12.5 µg/mL)	> 81.2	43.3 (≈ 15.6 µg/mL)	8.6 (≈ 3.09 µg/mL)	0.05	1390	> 81.2	Non-toxic	47.7
FC(F)(F)c1ccc(OC(CCN2CCN(C(=S)Nc3ccccc3)CC2)c2ccccc2)cc1 (configuration not stated)	> 81.2	> 81.2	2	Non-toxic		> 81.2	> 81.2	50.1 (≈ 25 µg/mL)	> 81.2	0.05	1000	> 81.2	Non-toxic	21.1
OC(CCN1CCN(C(=S)NCCc2ccccc2)CC1)c1ccccc1 (configuration not stated)	> 81.2	> 81.2	4	Non-toxic	163 (≈ 62.6 µg/mL)	> 81.2	> 81.2	40.6 (≈ 15.6 µg/mL)	> 81.2	0.1	2610	> 81.2	Non-toxic	45.3
O=C(CCN1CCN(C(=S)NCCc2ccccc2)CC1)c1ccccc1	> 81.2	> 81.2	2	Non-toxic	164 (≈ 62.6 µg/mL)	> 81.2	> 81.2	40.8 (≈ 15.6 µg/mL)	> 81.2	0.01	260	> 81.2	Non-toxic	50.2
OC(CCN1CCN(C(=S)Nc2ccccc2)CC1)c1ccccc1 (configuration not stated)	> 81.2	> 81.2	2	Non-toxic	352 (≈ 125 µg/mL)	> 81.2	> 81.2		> 81.2	0.1	2820	> 81.2	Non-toxic	
FC(F)(F)c1ccc(OC(CCN2CCN(C(=S)NC3CCCCC3)CC2)c2ccccc2)cc1 (configuration not stated)	> 81.2	> 81.2	2	Non-toxic	495 (≈ 250 µg/mL)	> 81.2	> 81.2	64.3 (≈ 32.5 µg/mL)	> 81.2	>1	> 19800	> 81.2	Non-toxic	24.3

Reference: ChEMBL document CHEMBL3612038, “N-Alkyl/aryl-4-(3-substituted-3-phenylpropyl)piperazine-1-carbothioamide as dual-action vaginal microbicides with reverse transcriptase inhibition” (Eur J Med Chem, 2015)
